Activity calls are given as the source filed them. No cut-off for these calls is given here.
Assays:
Mus musculus [1] = assay: Compound was tested in vivo Percent Maximal response activity in mouse gallbladder emptying assay at dose of 1 nmol/kg ip
Mus musculus [2] = assay: Compound was tested in vivo for Percent Maximal response in mouse gallbladder emptying assay at dose of 1 umol/kg po; ia = Inactive; assay type: functional, organism-based
Cavia porcellus [3] = species on record: Cavia porcellus; assay: Maximum contractile response at 30 uM, normalized to CCK-8 (1 uM); assay type: functional
Mus musculus [4] = assay: Compound was tested in vivo for its activity in mouse gallbladder emptying assay at dose of 1 umol/kg po; ia = Inactive; assay type: functional, organism-based
Rattus norvegicus [5] = assay: Compound was tested in vivo for its anorectic potency in rats at dose of 0.5 umol/kg ip
Rattus norvegicus [6] = assay: Compound was tested in vivo for its Percent Maximal anorectic potency in rats at dose of 0.1 umol/kg ip; assay type: functional
Rattus norvegicus [7] = assay: Compound was tested in vivo for its Percent Maximal anorectic potency in rats at dose of 10 umol/kg po; ia = Inactive
Cavia porcellus [8] = species on record: Cavia porcellus; assay: In vitro functional activity on the isolated guinea pig gallbladder; parameters: concentration or dose not given beside the values
Cavia porcellus [9] = species on record: Cavia porcellus; assay: In vitro potency on the isolated guinea pig gallbladder; assay type: functional
Cavia porcellus [10] = species on record: Cavia porcellus; assay: In vitro Functional activity on the isolated guinea pig gallbladder following incubation at 1 micro M percent contraction normalized to that for CCK-8
In short: (§1)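 Contraction is expressed as percent of the CCK-8 (1 μM) response. Non-contracting compounds were tested for antagonism against a CCK-8 curve (10⁻¹¹ to 10⁻⁶ M).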

Cavia porcellus [11] = species on record: Cavia porcellus; assay: In vitro Functional activity on the isolated guinea pig gallbladder following incubation at 30 uM percent contraction normalized to that for CCK-8; inactive
In short: as §1

Mus musculus [12] = assay: Compound was tested in vivo for its activity in mouse gallbladder emptying assay at dose of 0.1 umol/kg ip; assay type: functional
Rattus norvegicus [13] = assay: Compound was tested in vivo for its Percent Maximal anorectic potency in rats at dose of 0.5 umol/kg ip
Cavia porcellus [14] = species on record: Cavia porcellus; assay: In-vitro potency on the isolated guinea pig gallbladder; assay type: functional

Row | SMILES | Activity (Cavia porcellus [8]) [%] | other results
1 | CC(C)N(C(=O)CN1C(=O)C(NC(=O)Nc2ccccc2)C(=O)N(c2ccccc2)c2ccccc21)c1ccccc1 (stereo not drawn) | 86 | Max (Mus musculus [1]): 78%; Max (Mus musculus [2]): inactive; Max (Cavia porcellus [3]): 86%; ED50 (Mus musculus [4]): inactive; ED50 (Rattus norvegicus [5]): 0.95 µmol/kg; Max (Rattus norvegicus [6]): 96%; Max (Rattus norvegicus [7]): inactive; EC50 (Cavia porcellus [9]): 1260 nM
2 | CC(C)N(C(=O)CN1C(=O)C(NC(=O)Nc2cccc(OCC(=O)O)c2)C(=O)N(c2ccccc2)c2ccccc21)c1ccccc1 (stereo not drawn) | 98 | Activity (Cavia porcellus [10]): 85%
3 | CC(C)N(C(=O)CN1C(=O)C(NC(=O)Cc2ccccc2)C(=O)N(c2ccccc2)c2ccccc21)c1ccccc1 (stereo not drawn) | 28 | 
4 | CC(C)N(C(=O)CN1C(=O)C(NC(=O)c2cccc(C(=O)O)c2)C(=O)N(c2ccccc2)c2ccccc21)c1ccccc1 (stereo not drawn) | 56 | 
5 | CC(C)N(C(=O)CN1C(=O)C(NC(=O)c2ccccc2C(=O)O)C(=O)N(c2ccccc2)c2ccccc21)c1ccccc1 (stereo not drawn) | 58 | 
6 | CC(C)N(C(=O)CN1C(=O)C(NC(=O)Nc2cccc(CC(=O)O)c2)C(=O)N(c2ccccc2)c2ccccc21)c1ccccc1 (stereo not drawn) | 89 | 
7 | CC(C)N(C(=O)CN1C(=O)C(NC(=O)Nc2cccc(NS(=O)(=O)C(F)(F)F)c2)C(=O)N(c2ccccc2)c2ccccc21)c1ccccc1 (stereo not drawn) | 89 | Activity (Cavia porcellus [10]): 87%
8 | CC(C)N(C(=O)CN1C(=O)C(NC(=O)c2cccnc2)C(=O)N(c2ccccc2)c2ccccc21)c1ccccc1 (stereo not drawn) | 43 | 
9 | COc1cccc(NC(=O)NC2C(=O)N(CC(=O)N(c3ccccc3)C(C)C)c3ccccc3N(c3ccccc3)C2=O)c1 (stereo not drawn) | 78 | 
10 | CC(C)N(C(=O)CN1C(=O)C(NC(=O)Nc2cccc(-c3nn[nH]n3)c2)C(=O)N(c2ccccc2)c2ccccc21)c1ccccc1 (stereo not drawn) | 79 | Activity (Cavia porcellus [10]): 64%
11 | CC(C)N(C(=O)CN1C(=O)C(NC(=O)Nc2cccc(S(C)(=O)=O)c2)C(=O)N(c2ccccc2)c2ccccc21)c1ccccc1 (stereo not drawn) | 53 | 
12 | CC(C)NC(=O)NC1C(=O)N(CC(=O)N(c2ccccc2)C(C)C)c2ccccc2N(c2ccccc2)C1=O (stereo not drawn) | 22 | 
13 | CC(C)N(C(=O)CN1C(=O)C(NC(=O)Nc2cccc(N)c2)C(=O)N(c2ccccc2)c2ccccc21)c1ccccc1 (stereo not drawn) | 76 | Activity (Cavia porcellus [10]): 50%
14 | Cc1ccccc1NC(=O)NC1C(=O)N(CC(=O)N(c2ccccc2)C(C)C)c2ccccc2N(c2ccccc2)C1=O (stereo not drawn) | 34 | 
15 | CC(C)N(C(=O)CN1C(=O)C(NC(=O)Nc2cccc(C(N)=O)c2)C(=O)N(c2ccccc2)c2ccccc21)c1ccccc1 (stereo not drawn) | 76 | 
16 | CC(C)N(C(=O)CN1C(=O)C(NC(=O)Nc2cccc(N(C)C)c2)C(=O)N(c2ccccc2)c2ccccc21)c1ccccc1 (stereo not drawn) | 58 | Activity (Cavia porcellus [10]): 29%
17 | CC(C)N(C(=O)CN1C(=O)C(NC(=O)Nc2cccc(OCCN(C)C)c2)C(=O)N(c2ccccc2)c2ccccc21)c1ccccc1 (stereo not drawn) | 2 | 
18 | CC(C)N(C(=O)CN1C(=O)C(NC(=O)c2cc3ccccc3o2)C(=O)N(c2ccccc2)c2ccccc21)c1ccccc1 (stereo not drawn) | 35 | 
19 | CSc1cccc(NC(=O)NC2C(=O)N(CC(=O)N(c3ccccc3)C(C)C)c3ccccc3N(c3ccccc3)C2=O)c1 (stereo not drawn) | 58 | 

Row | SMILES | Activity (Cavia porcellus [8]) [%] | other results
20 | CC(C)N(C(=O)CN1C(=O)C(NC(=O)Nc2cccc(CO)c2)C(=O)N(c2ccccc2)c2ccccc21)c1ccccc1 (stereo not drawn) | 90 | Activity (Cavia porcellus [10]): 85%
21 | CC(C)N(C(=O)CN1C(=O)C(NC(=O)Nc2cccc(O)c2)C(=O)N(c2ccccc2)c2ccccc21)c1ccccc1 (stereo not drawn) | 89 | Activity (Cavia porcellus [10]): 82%
22 | CC(C)N(C(=O)CN1C(=O)C(NC(=O)Nc2cccc(OCC(=O)N3CCOCC3)c2)C(=O)N(c2ccccc2)c2ccccc21)c1ccccc1 (stereo not drawn) | 78 | 
23 | Cc1ccc(NC(=O)NC2C(=O)N(CC(=O)N(c3ccccc3)C(C)C)c3ccccc3N(c3ccccc3)C2=O)cc1 (stereo not drawn) | 20 | 
24 | CC(C)N(C(=O)CN1C(=O)C(NC(=O)NCc2ccccc2)C(=O)N(c2ccccc2)c2ccccc21)c1ccccc1 (stereo not drawn) | 1 | 
25 | CC(C)N(C(=O)CN1C(=O)C(NC(N)=O)C(=O)N(c2ccccc2)c2ccccc21)c1ccccc1 (stereo not drawn) |  | Activity (Cavia porcellus [11]): inactive
26 | CC(C)N(C(=O)CN1C(=O)C(NC(=O)c2ccccc2)C(=O)N(c2ccccc2)c2ccccc21)c1ccccc1 (stereo not drawn) | 57 | 
27 | Cc1cccc(NC(=O)NC2C(=O)N(CC(=O)N(c3ccccc3)C(C)C)c3ccccc3N(c3ccccc3)C2=O)c1 (stereo not drawn) | 5 | 
28 | CC(C)N(C(=O)CN1C(=O)C(NC(=O)Nc2cccc(OCC(=O)N(C)C)c2)C(=O)N(c2ccccc2)c2ccccc21)c1ccccc1 (stereo not drawn) | 77 | 
29 | CC(C)N(C(=O)CN1C(=O)C(NC(=O)c2ccncc2)C(=O)N(c2ccccc2)c2ccccc21)c1ccccc1 (stereo not drawn) | 43 | 
30 | CC(C)N(C(=O)CN1C(=O)C(NC(=O)Nc2cccc(Cl)c2)C(=O)N(c2ccccc2)c2ccccc21)c1ccccc1 (stereo not drawn) | 7 | 
31 | CC(C)N(C(=O)CN1C(=O)C(NC(=O)Nc2ccc(C(=O)O)cc2)C(=O)N(c2ccccc2)c2ccccc21)c1ccccc1 (stereo not drawn) | 14 | 
32 | CC(C)N(C(=O)CN1C(=O)C(NC(=O)N2CCNCC2)C(=O)N(c2ccccc2)c2ccccc21)c1ccccc1 (stereo not drawn) |  | Activity (Cavia porcellus [11]): inactive
33 | CC(C)N(C(=O)CN1C(=O)C(NC(=O)Nc2ccccc2O)C(=O)N(c2ccccc2)c2ccccc21)c1ccccc1 (stereo not drawn) | 16 | 
34 | CC(C)N(C(=O)CN1C(=O)C(NC(=O)c2c[nH]c3ccccc23)C(=O)N(c2ccccc2)c2ccccc21)c1ccccc1 (stereo not drawn) | 5 | 
35 | COc1ccc(NC(=O)NC2C(=O)N(CC(=O)N(c3ccccc3)C(C)C)c3ccccc3N(c3ccccc3)C2=O)cc1 (stereo not drawn) | 38 | 
36 | CSCC[C@H](NC(=O)[C@H](Cc1ccc(OS(=O)(=O)O)cc1)NC(=O)[C@@H](N)CC(=O)O)C(=O)NCC(=O)N[C@@H](Cc1c[nH]c2ccccc12)C(=O)N[C@@H](CCSC)C(=O)N[C@@H](CC(=O)O)C(=O)N[C@@H](Cc1ccccc1)C(N)=O [SINCALIDE] |  | Max (Mus musculus [1]): 95%; ED50 (Mus musculus [12]): 3e-05 µmol/kg; Max (Cavia porcellus [3]): 100%; ED50 (Rattus norvegicus [5]): 0.027 µmol/kg; Max (Rattus norvegicus [13]): 95%; Max (Rattus norvegicus [7]): inactive; EC50 (Cavia porcellus [14]): 0.794 nM
37 | CC(C)N(C(=O)CN1C(=O)C(NC(=O)Nc2cccc(OCC(N)=O)c2)C(=O)N(c2ccccc2)c2ccccc21)c1ccccc1 (stereo not drawn) | 95 | 

From ChEMBL document CHEMBL1129463, “Discovery of 1,5-benzodiazepines with peripheral cholecystokinin (CCK-A) receptor agonist activity (II): Optimization of the C3 amino substituent” (J Med Chem, 1996)
